Article PMC9337217 (Pharmacology Research & Perspectives, 2022)
No end group written: not given here.

Experiments:
human NK1 receptor [1] = molecular target: T1, human NK1 receptor (Homo sapiens, UniProt P25103); test: NK1R antagonist block of SP‐induced Ca2+ mobilization in HEK‐NK1R cells; type: cell-based; conditions: antagonist 100 nM, 2 min pre‐incubation; n = 5
In short: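 HEK-293 cells stably expressing human NK1R, grown in IMDM/10% FBS with hygromycin. Loaded with 4 μM Fura-2 AM (60–90 min, 37°C), 100 000 cells/well. After a 30-s baseline, antagonist or DMSO vehicle is added for 2 min, then the stimulus. Ratiometric Ca2+ (340/380 nm) is read over 4 min at 37°C. Paired t-test.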

LAD2 human mast cells [2] = conditions: cited from earlier work
LAD2 human mast cells [3] = conditions: cited from earlier work; remark: listed apart in the source
LAD2 human mast cells [4] = test: LAD2 cell degranulation; type: cell-based; conditions: β‐hexosaminidase release
In short: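 IgE-sensitized LAD2 cells (wild-type or MRGPRX2-knockdown) in HANKS buffer pH 7.4, 35 000 cells/well, exposed to a concentration range for 30 min at 37°C. Supernatant is incubated with 4 mM p-NAG (pH 4.5) for 90 min at 37°C, quenched with glycine pH 10.7, and read at 405 nm. Release is expressed as % of Triton X-100 (0.1%) lysate total, minus spontaneous release.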

human NK1 receptor [5] = molecular target: T1, human NK1 receptor; test: Ca2+ mobilization in HEK‐NK1R cells; type: cell-based; conditions: even at high concentrations
LAD2 human mast cells [6] = test: Ca2+ mobilization in LAD2 cells; type: cell-based; conditions: Fura‐2
In short: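 IgE-sensitized LAD2 cells (JW8 conditioned medium, 48 h), wild-type or MRGPRX2-knockdown, washed in HANKS buffer with 1 mM probenecid. Loaded with 2 μM Fura-2 AM for 60–90 min at 37°C, then plated at 60 000 cells/well. Test compound is injected after a 30-s baseline and the 340/380 nm ratio (510 nm emission) is recorded for 6 min at 37°C. Peak ratios are taken across a concentration range.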

LAD2 human mast cells [7] = test: CCL2 release by LAD2 mast cells; type: cell-based; conditions: 24 h
MRGPRX2 = molecular target: T2, MRGPRX2 (Homo sapiens, UniProt Q96LB1); test: Antagonism of SP activation of MRGPRX2; type: cell-based; conditions: pilot studies, results not shown
T2 sequence (Q96LB1 1-330): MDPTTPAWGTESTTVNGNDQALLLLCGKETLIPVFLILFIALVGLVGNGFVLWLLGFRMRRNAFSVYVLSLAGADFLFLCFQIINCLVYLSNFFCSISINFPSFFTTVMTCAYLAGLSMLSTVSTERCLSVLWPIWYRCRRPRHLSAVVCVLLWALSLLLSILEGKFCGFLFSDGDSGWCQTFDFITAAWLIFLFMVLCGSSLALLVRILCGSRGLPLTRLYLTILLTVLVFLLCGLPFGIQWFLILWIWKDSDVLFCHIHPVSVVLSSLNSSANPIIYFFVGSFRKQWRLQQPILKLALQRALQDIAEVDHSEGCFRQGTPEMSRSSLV

T1 sequence (P25103 whole entry): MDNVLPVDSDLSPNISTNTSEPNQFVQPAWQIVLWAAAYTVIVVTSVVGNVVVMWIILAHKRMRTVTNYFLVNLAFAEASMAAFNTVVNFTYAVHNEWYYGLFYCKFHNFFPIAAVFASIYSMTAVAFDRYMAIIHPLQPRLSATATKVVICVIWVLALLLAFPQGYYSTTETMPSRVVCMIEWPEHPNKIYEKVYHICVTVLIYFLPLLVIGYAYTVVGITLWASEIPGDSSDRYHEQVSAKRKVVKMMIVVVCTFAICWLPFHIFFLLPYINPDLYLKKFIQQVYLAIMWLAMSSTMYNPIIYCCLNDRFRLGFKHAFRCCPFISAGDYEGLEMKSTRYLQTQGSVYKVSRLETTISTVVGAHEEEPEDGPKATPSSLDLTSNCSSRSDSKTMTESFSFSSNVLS

COc1ccc(-n2nnnc2C(F)(F)F)cc1CN[C@H]1CCCN[C@H]1c1ccccc1 [GR205171, vofopitant]
effect of antagonist pretreatment on SP responses in HEK‐NK1R cells (human NK1 receptor [1]): effectively blocked SP responses

C=CC[N+]1([C@H]2C[C@H]3[C@@H]4CC[C@H]5C[C@H](O)[C@@H](N6CCOCC6)C[C@]5(C)[C@H]4CC[C@]3(C)[C@H]2OC(C)=O)CCCC1 [rocuronium]
degranulation in LAD2 cells, in words (LAD2 human mast cells [2]): without triggering concomitant degranulation | Ca^2+ mobilization in LAD2 cells, in words (LAD2 human mast cells [3]): shows a mobilization of Ca^2+

SP(1–7)‐COOH: C‐terminally truncated in vivo metabolite of SP, residues 1–7, free acid (RPKPQQF-OH; UniProt P20366 58-64, looked up, fragment)
LAD2 degranulation, in words (LAD2 human mast cells [4]): failed to produce cellular activation | activation of NK1R (Ca^2+ mobilization), in words (human NK1 receptor [5]): failed to induce significant activation | LAD2 Ca^2+ mobilization, in words (LAD2 human mast cells [6]): failed to produce cellular activation | CCL2 cytokine release from LAD2 cells, in words (LAD2 human mast cells [7]): minimal and comparable to spontaneous release | antagonism of SP activation of MRGPRX2 (MRGPRX2): not been able to demonstrate any antagonism
